Peptide text beside a SMILES is read from it.
What was measured:
[1] = biological target: HLA-A*6601 (Homo sapiens, UniProt P04439, A114D/A173T/A270S/D185E/E277Q/E87N/F33Y/G231S/I121R/I218V/K168Q/L180W/L300P/L318F/P208A/P217A/Q86R/R138Q/S129P/T187R/T323A/T345S/V358M); experiment: Competitive peptide-binding assay, purified HLA-A*6601
Procedure, shortened: (§1)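 HLA class I purified from EBV-transformed homozygous or single-allele-transfected 721.221/C1R lysates on W6/32 beads (some HLA-A pre-depleted of B/C on B1.23.2). 0.1–1 nM radiolabeled high-affinity probe, 1 µM to 1 nM MHC, protease inhibitors, 1 µM β2m; 2 days, room temp. Complexes captured on W6/32 plates, cpm counted. Competitor at six concentrations over 100,000-fold range, ≥3 experiments; IC50 = 50% probe inhibition.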

[2] = biological target: HLA-A*3101 (Homo sapiens, UniProt P04439, A270S/D185E/E176V/E277Q/F33T/G231S/G80R/H175R/I121M/I218V/I322F/K168Q/L300P/L318F/M331R/P217A/Q94H/R138Q/T323A/T345S/T97I/V358M); experiment: Competitive peptide-binding assay, purified HLA-A*3101
[3] = biological target: HLA-A*3001 (Homo sapiens, UniProt P04439, D140H/D185E/E176W/F33S/G80R/H175R/K168Q/R138E/R41S); experiment: Competitive peptide-binding assay, purified HLA-A*3001
Procedure, shortened: as §1

[4] = biological target: HLA-A*1101 (Homo sapiens, UniProt P04439, A114D/D185E/E176A/F33Y/L180Q/S129P/T187R); experiment: Competitive peptide-binding assay, purified HLA-A*1101
[5] = biological target: HLA-A*3301 (Homo sapiens, UniProt P04439, A270S/D185E/E176V/E277Q/E87N/F33T/G231S/H175R/I121M/I218V/I322F/K168Q/K210R/L300P/L318F/M331R/P217A/Q86R/Q94H/R138Q/T323A/T345S/T97I/V358M/Y195H); experiment: Competitive peptide-binding assay, purified HLA-A*3301
Procedure, shortened: as §1

[6] = biological target: HLA-A*0301 (Homo sapiens, UniProt P04439); experiment: Competitive peptide-binding assay, purified HLA-A*0301
Procedure, shortened: as §1

[7] = biological target: HLA-A*6801 (Homo sapiens, UniProt P04439, A269V/D185E/E176V/E277Q/E87N/F33Y/G231S/I121M/I166T/I218V/L180W/L300P/L318F/N151K/P208A/P217A/Q86R/R169H/T345S); experiment: Competitive peptide-binding assay, purified HLA-A*6801
Procedure, shortened: as §1

[8] = biological target: HLA-B*3501 (Homo sapiens, UniProt P01889, A329T/A93T/A95T/C349S/D201E/D98Y/E176V/E187L/E204Q/E69T/I218V/K202T/L119I/Q94N/R155S/R180L/S121R/S35A/S48A/T118I/V127L/V306I/V36M/Y140S/Y91F); experiment: Competitive peptide-binding assay, purified HLA-B*3501
Procedure, shortened: as §1

[9] = biological target: HLA-B*5301 (Homo sapiens, UniProt P01889, A329T/A93T/A95T/C349S/D201E/D98Y/E176V/E187L/E204Q/E69T/G107R/I218V/K202T/L105A/L119I/N104I/Q94N/R106L/R155S/R180L/S101N/S121R/S35A/S48A/T118I/V127L/V306I/V36M/Y140S/Y91F); experiment: Competitive peptide-binding assay, purified HLA-B*5301
Procedure, shortened: as §1

[10] = biological target: HLA-B*5401 (Homo sapiens, UniProt P01889, A329T/C349S/D138N/D201E/E176V/E187T/E204Q/E69G/I76V/K202T/L119W/R155S/R180L/S121T/S35A/S48A/V127L/V306I/V36M/Y140L); experiment: Competitive peptide-binding assay, purified HLA-B*5401
Procedure, shortened: as §1

[11] = biological target: HLA-B*4201 (Homo sapiens, UniProt P01889, D138N/E176V/E187T/K202T/R180D); experiment: Competitive peptide-binding assay, purified HLA-B*4201
Procedure, shortened: as §1

[12] = biological target: HLA-B*0702 (Homo sapiens, UniProt P01889); experiment: Competitive peptide-binding assay, purified HLA-B*0702
Procedure, shortened: as §1

[13] = biological target: HLA-B*5101 (Homo sapiens, UniProt P01889, A329T/A93T/A95T/C349S/D138N/D201E/D98Y/E187L/E204Q/E69T/G107R/I218V/K202T/L105A/L119W/N104I/Q94N/R106L/R155S/R180L/S101N/S121T/S35A/S48A/V306I/V36M/Y195H/Y91F); experiment: Competitive peptide-binding assay, purified HLA-B*5101
Procedure, shortened: as §1

[14] = biological target: HLA-B*3503 (Homo sapiens, UniProt P01889, A329T/A93T/A95T/C349S/D201E/D98Y/E176V/E187L/E204Q/E69T/I218V/K202T/L119I/Q94N/R155S/R180L/S121R/S35A/S48A/T118I/V127L/V306I/V36M/Y140F/Y91F); experiment: Competitive peptide-binding assay, purified HLA-B*3503
Procedure, shortened: as §1

[15] = system: T cells of recent-onset HLA-A*0201-positive patients; conditions: recent-onset HLA-A*0201-positive type 1 diabetes patients; cited from earlier work

Row | Compound | IC50 [1] | IC50 [2] | IC50 [3] | IC50 [4] | IC50 [5] | IC50 [6] | IC50 [7] | IC50 [8] | IC50 [9] | IC50 [10] | IC50 [11] | IC50 [12] | IC50 [13] | IC50 [14] | Patients showing T cell responses to the peptide (fraction in words) [15]
1 | CC[C@H](C)[C@H](NC(=O)[C@H](C)N)C(=O)N[C@@H](CC(N)=O)C(=O)N[C@@H](CO)C(=O)N[C@@H](CCC(=O)O)C(=O)N[C@@H](CCSC)C(=O)N[C@@H](Cc1ccccc1)C(=O)N[C@@H](CC(C)C)C(=O)N[C@@H](CC(C)C)C(=O)O [Human IGRP 272–280] (H-AINSEMFLL-OH) | 36.7 µM | 1.07 µM | 6.78 µM | 2.82 µM | 12.8 µM | 1.26 µM | 14.2 µM |  |  |  |  |  |  |  | 
2 | CC(C)C[C@H](NC(=O)[C@H](C)NC(=O)[C@H](CC(C)C)NC(=O)[C@@H]1CCCN1C(=O)[C@H](CCC(N)=O)NC(=O)[C@H](CC(C)C)NC(=O)[C@H](CO)NC(=O)CNC(=O)[C@H](C)NC(=O)CNC(=O)[C@@H]1CCCN1C(=O)CN)C(=O)O [Human Ins C15-26] (H-GPGAGSLQPLAL-OH) |  |  |  |  |  |  |  | > 50 µM | 15.5 µM | > 50 µM | 6.07 µM | 0.462 µM | > 50 µM | > 50 µM | 
3 | CC(C)C[C@H](NC(=O)[C@H](C)NC(=O)[C@H](CC(C)C)NC(=O)[C@@H]1CCCN1)C(=O)N[C@@H](CCC(=O)O)C(=O)NCC(=O)N[C@@H](CO)C(=O)N[C@@H](CC(C)C)C(=O)N[C@@H](CCC(N)=O)C(=O)N[C@@H](CCCCN)C(=O)O [Human Ins C23-32] (H-PLALEGSLQK-OH) | 48.5 µM | 39.4 µM | > 50 µM | 37.1 µM | > 50 µM | 20.9 µM | 41.5 µM |  |  |  |  |  |  |  | 
4 | CC(C)C[C@H](NC(=O)[C@H](C)NC(=O)[C@@H](N)CC(C)C)C(=O)N[C@@H](CCC(=O)O)C(=O)NCC(=O)N[C@@H](CO)C(=O)N[C@@H](CC(C)C)C(=O)N[C@@H](CCC(N)=O)C(=O)N[C@@H](CCCCN)C(=O)N[C@@H](CCCNC(=N)N)C(=O)O [Human Ins C24-33] (H-LALEGSLQKR-OH) | 0.515 µM | 38.4 µM | > 50 µM | 34.5 µM | 3.27 µM | 17.5 µM | 0.066 µM |  |  |  |  |  |  |  | 
5 | CC[C@H](C)[C@H](NC(=O)[C@H](C)N)C(=O)N[C@@H](CC(N)=O)C(=O)N[C@@H](CO)C(=O)N[C@@H](CCC(=O)O)C(=O)N[C@@H](CCSC)C(=O)N[C@@H](Cc1ccccc1)C(=O)N[C@@H](CC(C)C)C(=O)N[C@@H](CCCNC(=N)N)C(=O)O [Mouse IGRP 272–280] (H-AINSEMFLR-OH) | 4.55 µM | 0.067 µM | 49.8 µM | 0.209 µM | 1.08 µM | 0.428 µM | 0.109 µM |  |  |  |  |  |  |  | 
6 | CC(C)C[C@H](NC(=O)[C@H](C)NC(=O)[C@H](CC(C)C)NC(=O)[C@@H](NC(=O)[C@H](CCC(N)=O)NC(=O)[C@H](CC(C)C)NC(=O)[C@H](CC(=O)O)NC(=O)CNC(=O)[C@@H]1CCCN1C(=O)[C@@H](N)CO)[C@@H](C)O)C(=O)O [Mouse Ins1 C15-24] (H-SPGDLQTLAL-OH) |  |  |  |  |  |  |  | > 50 µM | 11 µM | > 50 µM | 0.035 µM | 0.0044 µM | > 50 µM | 16.1 µM | 
7 | CC(C)C[C@H](NC(=O)[C@H](C)NC(=O)[C@H](CC(C)C)NC(=O)[C@@H](N)[C@@H](C)O)C(=O)N[C@@H](CCC(=O)O)C(=O)N[C@H](C(=O)N[C@@H](C)C(=O)N[C@@H](CCCNC(=N)N)C(=O)N[C@@H](CCC(N)=O)C(=O)N[C@@H](CCCCN)C(=O)O)C(C)C [Mouse Ins1 C21-30] (H-TLALEVARQK-OH) | > 50 µM | 13 µM | 23.3 µM | 3.33 µM | 25.5 µM | 0.605 µM | 13.4 µM |  |  |  |  |  |  |  | 
8 | CC(C)C[C@H](NC(=O)[C@H](C)NC(=O)[C@@H](N)CC(C)C)C(=O)N[C@@H](CCC(=O)O)C(=O)N[C@H](C(=O)N[C@@H](C)C(=O)N[C@@H](CCCNC(=N)N)C(=O)N[C@@H](CCC(N)=O)C(=O)N[C@@H](CCCCN)C(=O)N[C@@H](CCCNC(=N)N)C(=O)O)C(C)C [Mouse Ins1 C22-31] (H-LALEVARQKR-OH) | 13 µM | 10.8 µM | 43 µM | > 50 µM | 9.14 µM | 43.6 µM | 12.6 µM |  |  |  |  |  |  |  | 
9 | CC(C)C[C@H](NC(=O)[C@H](C)NC(=O)[C@H](CC(C)C)NC(=O)[C@@H](N)[C@@H](C)O)C(=O)N[C@@H](CCC(=O)O)C(=O)N[C@H](C(=O)N[C@@H](C)C(=O)N[C@@H](CCC(N)=O)C(=O)N[C@@H](CCC(N)=O)C(=O)N[C@@H](CCCCN)C(=O)O)C(C)C [Mouse Ins2 C23-32] (H-TLALEVAQQK-OH) | > 50 µM | > 50 µM | > 50 µM | 0.833 µM | > 50 µM | 0.856 µM | 7.49 µM |  |  |  |  |  |  |  | 
10 | IGRP 265–273: HLA-A2-binding IGRP epitope recognised in patients (VLFGLGFAI; UniProt Q9NQR9 265-273, looked up, fragment) |  |  |  |  |  |  |  |  |  |  |  |  |  |  | one quarter

Source: publication PMC3358524 (Journal of Immunology (Baltimore, Md. : 1950), 2012)
